Measurements collected from several papers.
Compare with care: the assays were run in different laboratories.
Target: Ribosomal protein S6 kinase beta-1 (RPS6KB1, Homo sapiens, UniProt P23443)

| SMILES | test | setting | quantity | value |
| --- | --- | --- | --- | --- |
| COc1cc(/C=C/C(=O)CC(=O)/C=C/c2ccc(O)c(OC)c2)ccc1O | enzyme activity, inhibitor | 1 µM | activity vs control | 46% |
| O=C1NC(=O)c2cc(Nc3ccc(F)cc3)c(Nc3ccc(F)cc3)cc21 | cell-free assay | 0.5 µM | remaining signal | 95.5% |
| CC(=O)c1c(NS(C)(=O)=O)c2cc(-c3ccc(Cl)cc3)c(-c3ccc(Cl)cc3Cl)nc2n(C)c1=O | cell-free assay, competition with immobilised ligand | 1 µM | remaining binding | 95% |
| CNc1cccc2cc(C(=O)Nc3ccc(C(=O)O)cc3)c(=O)[nH]c12 | enzyme activity, inhibitor | 10 µM | inhibition | 9% |
| CC/C(=N\NC(=O)NCc1cccc(O)c1)c1ccc(O)c(C)c1O | enzyme activity, inhibitor | 0.1 µM | inhibition | 77.8% |
| Oc1cccc(-c2nc(N3CCOCC3)c3oc4ncccc4c3n2)c1 | cell-free assay | 0.5 µM | remaining signal | 106% |
| C[C@@H]1CN(c2cc(-c3nn(C)c4ccc(OC5(C)CC5)cc34)ncn2)C[C@H](C)O1 | cell-free assay, competition with immobilised ligand | 1 µM | remaining binding | 100% |
| C=CC(=O)Nc1cc(Nc2nccc(Nc3cc(Cl)c(F)cc3C(C)(C)O)n2)c(OC)cc1N1CC[C@@H](N(C)C)C1 | enzyme activity, inhibitor | 1 µM | inhibition | -3% |
| COc1cc2ncnc(Nc3ccc(Oc4ccccc4)c(C)c3C)c2cc1OC | enzyme activity, inhibitor | 1 µM | inhibition | -3% |
| Cn1cncc1C1=CN(c2ncnc3[nH]cnc23)CCS1 | enzyme activity, inhibitor, radiometric | 2 µM | inhibition | 87.3% |
| CNC(=O)c1cc(Oc2ccc(NC(=O)Nc3ccc(Cl)c(C(F)(F)F)c3)cc2)ccn1 | cell-free assay | 0.5 µM | remaining signal | 91.4% |
| COc1cccc(CNC(=O)c2nc3scc(COCc4ccc(C(=O)O)cc4)c3c(=O)[nH]2)c1 | cell-free assay, competition with immobilised ligand | 1 µM | remaining binding | 96.1% |
| CN(C)C1CCN(CC#Cc2nn(C3CCCC3)c3nc(NCc4ccccc4)ncc23)C1 (centres unmarked) | enzyme activity, inhibitor, FRET | 0.1 µM | inhibition | 6% |
| Cc1ccc(C(=O)NCc2ccsc2)cc1C#Cc1cn(C(C)C)c2ncnc(N)c12 | enzyme activity, inhibitor | 1 µM | activity vs control | 92% |
| CNCc1ccccc1-c1csc([C@@H](C)Nc2nc(C)nc3cc(OC)c(OC)cc23)c1 | cell-free assay, competition with immobilised ligand | 1 µM | remaining binding | 86% |
| COc1ccc(COc2ccc(Cc3cnc(N)nc3N)cc2OC)cc1 | cell-free assay | 0.5 µM | remaining signal | 89.5% |
| CN([C@@H]1CCc2c(CC(=O)O)c3ccccc3n2C1)S(=O)(=O)c1ccc(F)cc1 | cell-free assay, competition with immobilised ligand | 1 µM | remaining binding | 100% |
| CCN(CC)CCNC(=O)c1c(C)[nH]c(/C=C2\C(=O)Nc3ccc(F)cc32)c1C | enzyme activity, inhibitor | 10 µM | inhibition | 90% |
| O=C(NCCCC1CCCCC1)c1ccc(CNC(=O)c2cnn(-c3ccccc3)c2C(F)(F)F)cc1 | cell-free assay, competition with immobilised ligand | 0.1 µM | remaining binding | 96% |
| Nc1ncnc2occ(-c3ccc(NC(=O)Nc4cc(C(F)(F)F)ccc4F)cc3)c12 | cell-free assay, inhibitor | 20 µM | remaining signal | 0.1% |
